High-throughput results: PubChem BioAssay, The Scripps Research Institute Molecular Screening Center
Only some compounds are listed: those with a hit (about 1.6% of all), similar ones and a draw of the others.
MBD2 inh = blocks human MBD2 binding to methylated DNA | AID 686964 | inhibition, % at 4.4 µM | TR-FRET, MBD2 binding to methylated oligonucleotide | 0.31% of 370,000 active; in the data active = inhibition above about 13%
UHRF1 MBD2 ctr = UHRF1 methyl-DNA binding inhibition; Q96T88; UHRF1 binding to methylated oligo, TR-FRET; inhibition, % at 4.4 µM; 0.75% of 370,000 active; AID 687016; in the data active = inhibition above about 21%;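 note: UHRF1 SRA domain binding a hemimethylated CpG hairpin DNA probe; 0% = median of test compound wells and 100% = reference inhibitor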
TDP2 inh = TDP2 (human) inhibition, absorbance primary screen. AID 720702. O95551. inhibition, % at 12.8 µM. 0.34% of 370,000 active. recombinant TDP2, T5PNP hydrolysis, p-nitrophenol absorbance 415 nm;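 active = inhibition above the mean of all tested compounds plus 3 SD, set per campaign, cut at about 25% in these data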;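 note: 0% = DMSO with enzyme and 100% = buffer with substrate but no TDP2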
Target sequence (O95551 whole entry, looked up): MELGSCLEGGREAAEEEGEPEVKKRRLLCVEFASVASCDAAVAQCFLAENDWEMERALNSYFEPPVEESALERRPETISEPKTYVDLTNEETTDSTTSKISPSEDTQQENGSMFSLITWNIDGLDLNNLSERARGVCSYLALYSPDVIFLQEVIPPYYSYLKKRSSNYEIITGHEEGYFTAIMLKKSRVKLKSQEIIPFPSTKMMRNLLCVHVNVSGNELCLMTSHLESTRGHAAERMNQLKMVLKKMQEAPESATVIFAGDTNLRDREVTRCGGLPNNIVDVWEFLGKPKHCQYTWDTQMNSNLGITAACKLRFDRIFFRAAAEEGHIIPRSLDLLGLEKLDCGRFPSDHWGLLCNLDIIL
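Test system: Human TDP2 enzyme | Reagent: 5 mM T5PNP | Compound dosing: 12.8 µM single point, 1% DMSO | Incubation: Enzyme reaction with compound for 2 h at 37 °C | Technique: p-Nitrophenol epi absorbance | Read-out: % inhibition relative to enzyme-containing and enzyme-free wells | Benchmarks: High control without enzyme, low control DMSO plus TDP2 | Replicates: Singlicate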
LEDGF integ inh = blocks HIV-1 LEDGF/p75-dependent DNA integration. TR-FRET IN-LEDGF/p75 DNA integration, Eu/Cy5. inhibition, % at 3.7 µM. 0.64% of 370,000 active;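 active = inhibition above the screen-wide mean plus 3 SD, cut at about 13% in these data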;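 note: signal is the Cy5 over europium emission ratio at 671 and 618 nm; 0% = plate median of compound wells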
IN multimer act = activates HIV-1 integrase multimerization in LEDGF counter-screen | shares compounds with LEDGF integ inh | TR-FRET HIV-1 integrase multimerization, biochemical | activation, % at 7.7 µM | 17% of 2,000 active | AID 1053131; in the data active = activation above about 8.9%
TR-FRET interf = optically interferes with TR-FRET readout in LEDGF counter-screen | shares compounds with LEDGF integ inh | TR-FRET optical interference counterscreen, HIV-1 IN multimerization | inhibition, % at 7.7 µM | 2,000 tested, under 10 active | AID 1053135;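 active = inhibition above the mean over all tested compounds plus 3 SD, which no compound reached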;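 note: 0% = integrase with antibodies and DMSO and 100% = antibodies without integrase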
LEDGF integ conf = confirmation of HIV-1 LEDGF/p75-dependent integration inhibitors; shares compounds with LEDGF integ inh; TR-FRET LEDGF/p75-dependent HIV-1 integration, biochemical; inhibition, % at 3.7 µM; 36% of 2,000 active; in the data active = inhibition above about 14%
The depositor's hits bear a star; / = no result shown.

SMILES	MBD2 inh	UHRF1 MBD2 ctr	TDP2 inh	LEDGF integ inh	IN multimer act	TR-FRET interf	LEDGF integ conf
COC1=C/C(=C/c2c(N)n3nc(CC(=O)N4CCCC4)sc3nc2=O)C=CC1=O	-1	7	-6	5	/	/	/
CCCCCCCN(c1ccccc1)[C@@H]1C[C@H]2CCCC(=O)N3CC[C@@H](C1)[C@@H]23	-3	0	-6	2	/	/	/
CC(C)C[C@@H](CN1CCC[C@H]1CN1C(=O)C(=O)NC[C@@H]1Cc1ccc(O)cc1)N1C[C@H](Cc2ccccc2)N(CCc2ccccc2)C(=O)C1=O	1	4	-3	0	/	/	/
COc1cc(C2Nc3ccc4ncccc4c3C3=C2C(=O)CCC3)ccc1O (stereo not given)	-13	-9	-3	27*	2	-10	-13
O=C1c2ccccc2C(=O)c2c(Nc3ccc(CCO)cc3)ccc(O)c21	0	0	4	15*	14*	-51	0
CC1=NN(c2ccccc2)C(=O)C1C(=S)SC1CC(=O)NC1=O (stereo not given)	-10	-7	10	2	/	/	/
Nc1ccc(O)cc1C(=O)OCC(=O)c1ccc(C2CCCCC2)cc1	5	-2	7	15*	0	0	0
O=C(O)c1cc(-c2ccccc2)nc(-c2ccccc2)c1	2	1	-4	15*	1	-5	-10
Clc1ccc(-c2ccc(C=Nc3ccc(N4CCOCC4)cc3)o2)cc1	-1	-1	19	18*	2	-9	7
Cc1cccc(C(C(C(=O)c2ccccc2)N2CCOCC2)N2CCOCC2)c1 (stereo not given)	-4	-2	6	-4	/	/	/
CCOC(=O)CNC(=S)N1CCn2c(nc3ccccc32)C1	1	-2	-3	-1	/	/	/
Oc1ccc(/C=N/NC(=S)Nc2cccnc2)cc1O	-9	-2	-8	21*	18*	-66	34*
O=C(COC(=O)CCN1C(=O)c2ccccc2C1=O)Nc1ccccc1[N+](=O)[O-]	1	-1	-5	7	/	/	/
COc1ccccc1/C=C/C(=O)NCC(=O)N/N=C/c1ccccc1	1	-1	-2	-2	/	/	/
Cc1ccc(N=Cc2cc3c(cc2O)OC(N)=C(C#N)C3c2ccccc2)cc1 (stereo not given)	-2	-1	-1	30*	4	-18	15*
O=C1C2CC=CCC2C(=O)N1c1ccc(NCCc2cccc(F)c2)c([N+](=O)[O-])c1 (stereo not given)	3	3	-1	14*	0	-3	-8
Cc1ccc(C(=O)NCC(=O)Nc2ccncc2)cc1	1	1	6	1	/	/	/
COc1ccc([C@H]2C[C@H](O)[C@@H](n3cc(COC(=O)c4ccccc4)nn3)CN2CC2CCCCC2)cc1	1	2	-4	28*	-1	3	-1
COc1ccc(NCc2cc3cc(OC)ccc3[nH]c2=O)cc1	-2	-8	1	16*	2	-7	0
CCOc1cc(C(=O)Nc2cccc3ncccc23)cc(OCC)c1OCC	0	-1	3	16*	1	-5	-1
COc1ccc(-c2nc3ccccc3c(=O)n2NC(=O)Cc2ccccc2)cc1	-3	-4	8	52*	1	-4	-5
O=C(NC(Cc1ccccc1)C(=O)O)/C(=C\c1ccco1)NC(=O)c1ccccc1Br (stereo not given)	1	0	-11	16*	0	-2	1
Clc1ccccc1-c1ccc(CN2CCN(c3ccccc3)CC2)o1	1	0	-1	31*	0	1	0
O=C(CCC(=O)c1ccccc1)Nc1ccccc1	1	3	-9	14*	0	2	-1
COCCCNCCCCOc1ccc(OCc2ccccc2)cc1	1	4	8	1	/	/	/
Cc1cc(C)c2c(N)c(C(=O)NCC3CCCCC3)sc2n1	-6	1	8	0	/	/	/
